Experimental data: ChEMBL document CHEMBL4665633, “Cereblon versus VHL: Hijacking E3 ligases against each other using PROTACs” (Bioorg Med Chem, 2019)
Calls of active or inactive are those of the source. The rule behind the calls is not given here.

Experiments:
Type in all cases: cell-based
[1] = biological target: T1, Protein cereblon/von Hippel-Lindau disease tumor suppressor (Homo sapiens, UniProt P40337+Q96SW2); assay: Protac activity at VHL/CRBN in HEK293 cells assessed as pVHL19 protein abundance at 1 uM after 1 hr by Western blot analysis relative to DMSO
Method in brief: (§1)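 HEK293 cells (DMEM, 10% FBS, penicillin/streptomycin, L-glutamine; 37 °C, 5% CO2; ≤30 passages) seeded at 1 × 10⁶ per well overnight, then treated with compound at 0.1% v/v final DMSO. Cells were lysed in RIPA with protease inhibitors and benzonase, then clarified. Equal Bradford-quantified protein was immunoblotted for CRBN/VHL. Bands were normalised to β-tubulin and expressed as % of mean 0.1% DMSO vehicle.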
Target sequence in this assay (P40337 whole entry, looked up): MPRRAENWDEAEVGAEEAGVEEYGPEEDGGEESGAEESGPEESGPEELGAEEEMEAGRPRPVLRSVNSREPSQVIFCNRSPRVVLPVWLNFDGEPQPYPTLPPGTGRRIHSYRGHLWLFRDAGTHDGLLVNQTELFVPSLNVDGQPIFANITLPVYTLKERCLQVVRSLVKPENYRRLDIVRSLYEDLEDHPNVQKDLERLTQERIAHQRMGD
Target sequence in this assay (Q96SW2 whole entry, looked up): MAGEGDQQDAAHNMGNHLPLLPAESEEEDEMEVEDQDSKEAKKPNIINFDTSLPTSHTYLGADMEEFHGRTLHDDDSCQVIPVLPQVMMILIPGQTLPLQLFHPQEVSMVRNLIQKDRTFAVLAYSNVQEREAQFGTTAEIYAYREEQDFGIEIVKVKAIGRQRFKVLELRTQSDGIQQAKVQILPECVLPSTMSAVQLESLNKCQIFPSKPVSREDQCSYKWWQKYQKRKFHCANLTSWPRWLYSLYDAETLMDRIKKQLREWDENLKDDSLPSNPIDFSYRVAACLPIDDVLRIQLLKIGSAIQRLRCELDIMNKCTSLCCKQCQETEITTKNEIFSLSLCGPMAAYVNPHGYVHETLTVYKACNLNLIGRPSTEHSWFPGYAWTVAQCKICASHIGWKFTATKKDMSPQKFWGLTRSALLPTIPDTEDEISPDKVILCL

[2] = biological target: T1, Protein cereblon/von Hippel-Lindau disease tumor suppressor; assay: Protac activity at VHL/CRBN in HEK293 cells assessed as pVHL19 protein abundance at 1 uM after 8 hrs by Western blot analysis relative to DMSO; method in brief: as §1
Target sequence in this assay (P40337 whole entry, looked up): as the sequence (P40337 whole entry, looked up) above
Target sequence in this assay (Q96SW2 whole entry, looked up): as the sequence (Q96SW2 whole entry, looked up) above

[3] = biological target: T1, Protein cereblon/von Hippel-Lindau disease tumor suppressor; assay: Protac activity at VHL/CRBN in HEK293 cells assessed as pVHL19 protein abundance at 1 uM after 12 hrs by Western blot analysis relative to DMSO; method in brief: as §1
Target sequence in this assay (P40337 whole entry, looked up): as the sequence (P40337 whole entry, looked up) above
Target sequence in this assay (Q96SW2 whole entry, looked up): as the sequence (Q96SW2 whole entry, looked up) above

[4] = biological target: T1, Protein cereblon/von Hippel-Lindau disease tumor suppressor; assay: Protac activity at VHL/CRBN in HEK293 cells assessed as pVHL30 protein abundance at 1 uM after 4 hrs by Western blot analysis relative to DMSO; method in brief: as §1
Target sequence in this assay (P40337 whole entry, looked up): as the sequence (P40337 whole entry, looked up) above
Target sequence in this assay (Q96SW2 whole entry, looked up): as the sequence (Q96SW2 whole entry, looked up) above

[5] = biological target: T1, Protein cereblon/von Hippel-Lindau disease tumor suppressor; assay: Protac activity at VHL/CRBN in HEK293 cells assessed as pVHL30 protein abundance at 1 uM after 12 hrs by Western blot analysis relative to DMSO; method in brief: as §1
Target sequence in this assay (P40337 whole entry, looked up): as the sequence (P40337 whole entry, looked up) above
Target sequence in this assay (Q96SW2 whole entry, looked up): as the sequence (Q96SW2 whole entry, looked up) above

[6] = biological target: T1, Protein cereblon/von Hippel-Lindau disease tumor suppressor; assay: Protac activity at VHL/CRBN in HEK293 cells assessed as CRBN protein abundance at 1 uM after 2 hrs by Western blot analysis relative to DMSO; method in brief: as §1
Target sequence in this assay (P40337 whole entry, looked up): as the sequence (P40337 whole entry, looked up) above
Target sequence in this assay (Q96SW2 whole entry, looked up): as the sequence (Q96SW2 whole entry, looked up) above

[7] = biological target: T1, Protein cereblon/von Hippel-Lindau disease tumor suppressor; assay: Protac activity at VHL/CRBN in HEK293 cells assessed as CRBN protein abundance at 1 uM after 12 hrs by Western blot analysis relative to DMSO; method in brief: as §1
[8] = biological target: T1, Protein cereblon/von Hippel-Lindau disease tumor suppressor; assay: Protac activity at VHL/CRBN in HEK293 cells assessed as pVHL19 protein abundance at 500 nM after 4 hrs by Western blot analysis relative to DMSO; method in brief: as §1
[9] = biological target: T1, Protein cereblon/von Hippel-Lindau disease tumor suppressor; assay: Protac activity at VHL/CRBN in HEK293 cells assessed as pVHL19 protein abundance at 5000 nM after 4 hrs by Western blot analysis relative to DMSO; method in brief: as §1
[10] = biological target: T1, Protein cereblon/von Hippel-Lindau disease tumor suppressor; assay: Protac activity at VHL/CRBN in HEK293 cells assessed as pVHL19 protein abundance at 10000 nM after 4 hrs by Western blot analysis relative to DMSO; method in brief: as §1
[11] = biological target: T1, Protein cereblon/von Hippel-Lindau disease tumor suppressor; assay: Protac activity at VHL/CRBN in HEK293 cells assessed as pVHL30 protein abundance at 10 nM after 4 hrs by Western blot analysis relative to DMSO; method in brief: as §1
[12] = biological target: T1, Protein cereblon/von Hippel-Lindau disease tumor suppressor; assay: Protac activity at VHL/CRBN in HEK293 cells assessed as pVHL30 protein abundance at 100 nM after 4 hrs by Western blot analysis relative to DMSO; method in brief: as §1
[13] = biological target: T1, Protein cereblon/von Hippel-Lindau disease tumor suppressor; assay: Protac activity at VHL/CRBN in HEK293 cells assessed as pVHL30 protein abundance at 10000 nM after 4 hrs by Western blot analysis relative to DMSO; method in brief: as §1
[14] = biological target: T1, Protein cereblon/von Hippel-Lindau disease tumor suppressor; assay: Protac activity at VHL/CRBN in HEK293 cells assessed as CRBN protein abundance at 100 nM after 4 hrs by Western blot analysis relative to DMSO; method in brief: as §1
[15] = biological target: T1, Protein cereblon/von Hippel-Lindau disease tumor suppressor; assay: Protac activity at VHL/CRBN in HEK293 cells assessed as CRBN protein abundance at 500 nM after 4 hrs by Western blot analysis relative to DMSO; method in brief: as §1
[16] = biological target: T1, Protein cereblon/von Hippel-Lindau disease tumor suppressor; assay: Protac activity at VHL/CRBN in HEK293 cells assessed as CRBN protein abundance at 5000 nM after 4 hrs by Western blot analysis relative to DMSO; method in brief: as §1
[17] = biological target: T1, Protein cereblon/von Hippel-Lindau disease tumor suppressor; assay: Protac activity at VHL/CRBN in HEK293 cells assessed as CRBN protein abundance at 10000 nM after 4 hrs by Western blot analysis relative to DMSO; method in brief: as §1
[18] = biological target: T1, Protein cereblon/von Hippel-Lindau disease tumor suppressor; assay: Protac activity at VHL/CRBN in human HeLa cells assessed as pVHL19 protein abundance at 1 uM after 1 hr by Western blot analysis relative to DMSO
Method in brief: (§2)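 HeLa cells seeded overnight, then exposed to 1 µM compound (0.1% v/v DMSO final) over a time course. Cells were DPBS-washed and RIPA-lysed with protease inhibitors and benzonase; equal protein was loaded. Immunoblots for CRBN and VHL isoforms were quantified against β-tubulin and reported relative to the averaged 0.1% DMSO vehicle.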

[19] = biological target: T1, Protein cereblon/von Hippel-Lindau disease tumor suppressor; assay: Protac activity at VHL/CRBN in human HeLa cells assessed as pVHL19 protein abundance at 1 uM after 8 hrs by Western blot analysis relative to DMSO; method in brief: as §2
[20] = biological target: T1, Protein cereblon/von Hippel-Lindau disease tumor suppressor; assay: Protac activity at VHL/CRBN in human HeLa cells assessed as pVHL19 protein abundance at 5 nM after 4 hrs by Western blot analysis relative to DMSO
Method in brief: (§3)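 HeLa cells (5 × 10⁵, DMEM + 10% FBS, 37 °C, 5% CO₂, ≤30 passages) seeded overnight, then treated 4 h with compound at single or graded concentrations (0.1% v/v DMSO final). RIPA lysates equalised by Bradford; SDS-PAGE and anti-CRBN/anti-VHL immunoblots; bands normalised to β-tubulin and expressed as % of mean DMSO vehicle. DC₅₀ from fit of band intensity versus log[concentration].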

[21] = biological target: T1, Protein cereblon/von Hippel-Lindau disease tumor suppressor; assay: Protac activity at VHL/CRBN in human HeLa cells assessed as pVHL19 protein abundance at 500 nM after 4 hrs by Western blot analysis relative to DMSO; method in brief: as §3
[22] = biological target: T1, Protein cereblon/von Hippel-Lindau disease tumor suppressor; assay: Protac activity at VHL/CRBN in human HeLa cells assessed as pVHL19 protein abundance at 1000 nM after 4 hrs by Western blot analysis relative to DMSO; method in brief: as §3
[23] = biological target: T1, Protein cereblon/von Hippel-Lindau disease tumor suppressor; assay: Protac activity at VHL/CRBN in human HeLa cells assessed as pVHL19 protein abundance at 10000 nM after 4 hrs by Western blot analysis relative to DMSO; method in brief: as §3
[24] = biological target: T1, Protein cereblon/von Hippel-Lindau disease tumor suppressor; assay: Protac activity at VHL/CRBN in human HeLa cells assessed as pVHL30 protein abundance at 5000 nM after 4 hrs by Western blot analysis relative to DMSO; method in brief: as §3
[25] = biological target: T1, Protein cereblon/von Hippel-Lindau disease tumor suppressor; assay: Protac activity at VHL/CRBN in human HeLa cells assessed as CRBN protein abundance at 5 nM after 4 hrs by Western blot analysis relative to DMSO; method in brief: as §3
[26] = biological target: T1, Protein cereblon/von Hippel-Lindau disease tumor suppressor; assay: Protac activity at VHL/CRBN in human HeLa cells assessed as induction of CRBN degradation after 4 hrs by Western blot analysis; method in brief: as §3
Target sequence in this assay (P40337 whole entry): as the sequence (P40337 whole entry, looked up) above
Target sequence in this assay (Q96SW2 whole entry): as the sequence (Q96SW2 whole entry, looked up) above

[27] = biological target: T1, Protein cereblon/von Hippel-Lindau disease tumor suppressor; assay: Protac activity at VHL/CRBN in human HeLa cells assessed as pVHL19 protein abundance at 10 nM after 4 hrs by Western blot analysis relative to DMSO; method in brief: as §3
[28] = biological target: T1, Protein cereblon/von Hippel-Lindau disease tumor suppressor; assay: Protac activity at VHL/CRBN in human HeLa cells assessed as CRBN protein abundance at 1 uM after 4 hrs by Western blot analysis relative to DMSO; method in brief: as §2
[29] = biological target: T1, Protein cereblon/von Hippel-Lindau disease tumor suppressor; assay: Protac activity at VHL/CRBN in human HeLa cells assessed as reduction in CRBN protein level at 1 uM after 4 hrs by Western blot analysis; method in brief: as §3
[30] = biological target: T1, Protein cereblon/von Hippel-Lindau disease tumor suppressor; assay: Protac activity at VHL/CRBN in human HeLa cells assessed as induction of VHL degradation at 1 uM after 1 to 24 hrs by Western blot analysis; settings: time hrs 1-24; method in brief: as §2

Q: With `Cc1ncsc1-c1ccc(CNC(=O)[C@@H]2C[C@@H](O)CN2C(=O)[C@@H](NC(=O)COCCCCCOCCOCCCCCOCC(=O)NCCNc2cccc3c2C(=O)N(C2CCC(=O)NC2=O)C3=O)C(C)(C)C)cc1` (stereo not given in full) as the compound, how does the Activity [1] read?
A: 98%

Q: What about the Activity [2] of the same compound?
A: 105%

Q: What about the Activity [3] of the same compound?
A: 102%

Q: And the Activity [4]?
A: 98%

Q: And the Activity [5]?
A: 113%

Q: And the Activity [6]?
A: 9%

Q: What about the Activity [7] of the same compound?
A: 6%

Q: And the Activity [8]?
A: 113%

Q: And the Activity [9]?
A: 109%

Q: And the Activity [10]?
A: 106%

Q: What about the Activity [11] of the same compound?
A: 135%

Q: And the Activity [12]?
A: 124%

Q: And the Activity [13]?
A: 128%

Q: What about the Activity [14] of the same compound?
A: 63%

Q: What about the Activity [15] of the same compound?
A: 27%

Q: What about the Activity [16] of the same compound?
A: 25%

Q: And the Activity [17]?
A: 66%

Q: And the Activity [18]?
A: 100%

Q: And the Activity [19]?
A: 100%

Q: What about the Activity [20] of the same compound?
A: 87%

Q: And the Activity [21]?
A: 106%

Q: And the Activity [22]?
A: 110%

Q: What about the Activity [23] of the same compound?
A: 124%

Q: And the Activity [24]?
A: 143%

Q: What about the Activity [25] of the same compound?
A: 85%

Q: And the DC50 [26]?
A: 200 nM

Q: And the Activity [27]?
A: 95%

Q: What about the Activity [28] of the same compound?
A: 19%

Q: And the Activity [29]?
A: Active

Q: What about the Activity [30] of the same compound?
A: inactive
